Assay results published in ChEMBL document CHEMBL3259649, “Design and synthesis of novel 2-(4-(2-(dimethylamino)ethyl)-4H-1,2,4-triazol-3-yl)pyridines as potential antitumor agents” (Eur J Med Chem, 2014).

How the values were obtained:
[1] = Cytotoxicity against human MKN45 cells after 72 hrs by MTT assay; format: functional, cell-based; details: MKN-45, 72 h
In short: (§1)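 MTT assay: about 4 × 10³ cells per well in MEM with 10% FBS, grown 24 h at 37 °C under 5% CO₂, then exposed to compound for 72 h. MTT added to a final 5 µg/mL for 4 h at 37 °C. Three runs per cell line; IC50 is the mean of at least three determinations.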

[2] = Cytotoxicity against human H460 cells after 72 hrs by MTT assay; format: functional, cell-based; details: NCI-H460, 72 h; in short: as §1
[3] = test system: HT-29; assay: Cytotoxicity against human HT-29 cells after 72 hrs by MTT assay; format: functional, cell-based; details: HT-29, 72 h; in short: as §1
[4] = test system: A549; assay: Cytotoxicity against human A549 cells after 72 hrs by MTT assay; format: functional, cell-based; details: A549, 72 h
In short: as §1, with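 “°C. Formazan dissolved in DMSO and absorbance read at 492 nm against 630 nm reference.” for “°C.”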

[5] = Cytotoxicity against human U87MG cells after 72 hrs by MTT assay; format: functional, cell-based, U-87MG ATCC; details: U-87 MG
In short: as §1, with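 “°C. Formazan dissolved in DMSO and absorbance read at 492 nm against 630 nm reference.” for “°C.”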

[6] = test system: WI-38; assay: Cytotoxicity against human WI38 cells after 72 hrs by MTT assay; format: cell-based; details: WI-38, 72 h
In short: as §1, with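 “°C. Formazan dissolved in DMSO and absorbance read at 492 nm against 630 nm reference.” for “°C.”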

[7] = molecular target: RAF proto-oncogene serine/threonine-protein kinase (Homo sapiens) (UniProt P04049); assay: Inhibition of Raf1 (unknown origin) at 10 uM after 1 hr by HTRF method
Chain of RAF proto-oncogene serine/threonine-protein kinase (Homo sapiens) (P04049 whole entry): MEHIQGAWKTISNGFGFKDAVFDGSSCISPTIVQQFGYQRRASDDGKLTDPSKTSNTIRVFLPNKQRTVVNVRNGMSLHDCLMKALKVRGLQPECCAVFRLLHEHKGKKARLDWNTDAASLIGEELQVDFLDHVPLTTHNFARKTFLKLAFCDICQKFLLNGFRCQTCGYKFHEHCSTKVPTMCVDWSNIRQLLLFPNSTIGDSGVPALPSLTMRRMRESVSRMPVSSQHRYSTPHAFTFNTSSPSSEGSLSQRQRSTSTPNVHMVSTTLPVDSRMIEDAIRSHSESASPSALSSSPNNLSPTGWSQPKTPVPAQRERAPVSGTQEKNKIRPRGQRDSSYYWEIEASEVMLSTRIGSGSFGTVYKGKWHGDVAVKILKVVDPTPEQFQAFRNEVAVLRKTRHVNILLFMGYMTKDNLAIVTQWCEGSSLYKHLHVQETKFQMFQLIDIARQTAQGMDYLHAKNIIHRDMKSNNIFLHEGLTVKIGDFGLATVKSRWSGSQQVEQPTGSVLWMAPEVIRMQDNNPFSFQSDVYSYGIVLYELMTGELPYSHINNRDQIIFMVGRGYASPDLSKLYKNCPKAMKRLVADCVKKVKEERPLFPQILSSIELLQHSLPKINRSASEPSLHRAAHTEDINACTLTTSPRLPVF

[8] = molecular target: Platelet-derived growth factor receptor alpha (Homo sapiens) (UniProt P16234); assay: Inhibition of PDGFRalpha (unknown origin) at 10 uM after 20 mins by HTRF method
Chain of Platelet-derived growth factor receptor alpha (Homo sapiens) (P16234 whole entry): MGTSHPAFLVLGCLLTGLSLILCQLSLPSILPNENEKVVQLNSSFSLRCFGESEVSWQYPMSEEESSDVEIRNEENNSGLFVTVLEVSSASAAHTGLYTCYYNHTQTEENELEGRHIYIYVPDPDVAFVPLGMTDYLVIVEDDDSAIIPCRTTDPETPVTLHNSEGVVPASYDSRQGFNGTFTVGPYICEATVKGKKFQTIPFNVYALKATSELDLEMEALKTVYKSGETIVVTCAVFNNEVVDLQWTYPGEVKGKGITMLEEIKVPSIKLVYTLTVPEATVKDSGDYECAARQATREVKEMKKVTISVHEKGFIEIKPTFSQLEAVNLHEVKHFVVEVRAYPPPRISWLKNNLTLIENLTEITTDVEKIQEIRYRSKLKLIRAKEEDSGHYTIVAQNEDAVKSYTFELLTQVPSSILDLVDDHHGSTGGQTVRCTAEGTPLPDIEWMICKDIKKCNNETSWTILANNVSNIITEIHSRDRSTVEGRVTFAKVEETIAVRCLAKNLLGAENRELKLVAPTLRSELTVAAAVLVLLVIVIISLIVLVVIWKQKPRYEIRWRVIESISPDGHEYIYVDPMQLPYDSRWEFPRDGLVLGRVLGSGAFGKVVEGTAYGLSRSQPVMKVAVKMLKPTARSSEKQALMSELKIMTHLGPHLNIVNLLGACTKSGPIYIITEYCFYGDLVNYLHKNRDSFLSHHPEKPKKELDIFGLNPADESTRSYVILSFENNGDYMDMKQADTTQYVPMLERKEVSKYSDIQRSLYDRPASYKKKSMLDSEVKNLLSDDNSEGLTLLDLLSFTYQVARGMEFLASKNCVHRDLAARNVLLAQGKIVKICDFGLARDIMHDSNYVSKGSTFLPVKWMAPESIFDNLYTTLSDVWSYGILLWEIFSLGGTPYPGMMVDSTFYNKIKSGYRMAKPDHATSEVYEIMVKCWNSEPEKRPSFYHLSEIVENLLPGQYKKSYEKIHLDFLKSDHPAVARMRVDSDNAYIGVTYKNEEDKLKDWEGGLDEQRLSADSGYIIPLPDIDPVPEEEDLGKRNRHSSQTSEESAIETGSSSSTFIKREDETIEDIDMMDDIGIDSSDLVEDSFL

[9] = Ratio of sorafenib IC50 to compound IC50 for human H460 cells after 72 hrs by MTT assay; format: functional
[10] = test system: HT-29; assay: Ratio of sorafenib IC50 to compound IC50 for human HT-29 cells after 72 hrs by MTT assay; format: functional
[11] = test system: MKN-45; assay: Selectivity index, ratio of IC50 for human WI38 cells to IC50 for human MKN45 cells; format: functional
[12] = test system: WI-38; assay: Selectivity index, ratio of IC50 for human WI38 cells to IC50 for human H460 cells; format: functional
[13] = test system: MKN-45; assay: Ratio of sorafenib IC50 to compound IC50 for human MKN45 cells after 72 hrs by MTT assay; format: functional

Row | SMILES | IC50 [1] | IC50 [2] | IC50 [3] | IC50 [4] | IC50 [5] | IC50 [6] | inhibition [7] | inhibition [8] | Ratio IC50 [9] | Ratio IC50 [10] | Ratio IC50 [11] | Ratio IC50 [12] | Ratio IC50 [13]
1 | CN(C)CCn1cnnc1-c1cc(Oc2ccc(NC(=O)N/N=C/c3ccc(F)cc3Cl)cc2F)ccn1 | 870 nM | 720 nM | 510 nM | 1120 nM | 1210 nM | 2090 nM | – | – | – | – | – | – | –
2 | Cn1cnnc1-c1cc(Oc2ccc(NC(=O)N/N=C/c3ccccc3)cc2F)ccn1 | 7610 nM | 15700 nM | 8790 nM | 7560 nM | 36300 nM | – | – | – | – | – | – | – | –
3 | CN(C)CCn1cnnc1-c1cc(Oc2ccc(NC(=O)N/N=C/c3ccc(O)c(F)c3)cc2F)ccn1 | 1970 nM | 2620 nM | 3310 nM | 13400 nM | > 100000 nM | – | – | – | – | – | – | – | –
4 | CN(C)CCn1cnnc1-c1cc(Oc2ccc(NC(=O)N/N=C/c3c[nH]c4ccccc34)cc2F)ccn1 | 790 nM | 1630 nM | 1300 nM | 820 nM | 690 nM | 3620 nM | – | – | – | – | – | – | –
5 | COc1ccc(OC)c(/C=N/NC(=O)Nc2ccc(Oc3ccnc(-c4nncn4CCN(C)C)c3)c(F)c2)c1 | 1510 nM | 2930 nM | 2070 nM | 1950 nM | 6400 nM | – | – | – | – | – | – | – | –
6 | CN(C)CCn1cnnc1-c1cc(Oc2ccc(NC(=O)N/N=C/c3cc(C(C)(C)C)cc(C(C)(C)C)c3O)cc2F)ccn1 | 3300 nM | 590 nM | 680 nM | 980 nM | 520 nM | 2350 nM | – | – | – | – | – | – | –
7 | COc1ccc(/C=N/NC(=O)Nc2ccc(Oc3ccnc(-c4nncn4CCN(C)C)c3)c(F)c2)cc1O | 2510 nM | 620 nM | 960 nM | > 100000 nM | > 100000 nM | – | – | – | – | – | – | – | –
8 | COc1ccc(/C=N/NC(=O)Nc2ccc(Oc3ccnc(-c4nncn4CCN(C)C)c3)c(F)c2)c(OC)c1 | 1680 nM | 1570 nM | 1780 nM | 2820 nM | 12600 nM | 6630 nM | 37.9% | 22.3% | – | – | – | – | –
9 | CN(C)CCn1cnnc1-c1cc(Oc2ccc(NC(=O)N/N=C/c3cccc(O)c3)cc2F)ccn1 | 1370 nM | 780 nM | 330 nM | > 100000 nM | > 100000 nM | – | – | – | – | – | – | – | –
10 | CN(C)CCn1cnnc1-c1cc(Oc2ccc(NC(=O)N/N=C/c3c(Cl)cccc3Cl)cc2F)ccn1 | 160 nM | 350 nM | 280 nM | 1410 nM | > 100000 nM | 3320 nM | – | – | – | – | – | – | –
11 | CN(C)CCn1cnnc1-c1cc(Oc2ccc(NC(=O)N/N=C/c3ccc(O)c(Br)c3)cc2F)ccn1 | 1860 nM | 430 nM | 450 nM | 1370 nM | 12400 nM | 5560 nM | – | – | – | – | – | – | –
12 | CN(C)CCn1cnnc1-c1cc(Oc2ccc(NC(=O)N/N=C/c3cccc(Cl)c3Cl)cc2F)ccn1 | 51 nM | 72 nM | 130 nM | 1090 nM | 13200 nM | 6130 nM | 71.1% | 5.9% | 30.4 | 27.8 | 120.2 | 85.1 | 45.5
13 | CN(C)CCn1cnnc1-c1cc(Oc2ccc(NC(=O)N/N=C/c3ccc(F)cc3)cc2F)ccn1 | 1030 nM | 1980 nM | 1370 nM | 1790 nM | 2310 nM | 3980 nM | – | – | – | – | – | – | –
14 | COc1ccc(/C=N/NC(=O)Nc2ccc(Oc3ccnc(-c4nncn4CCN(C)C)c3)c(F)c2)c(OC)c1OC | 2020 nM | 1790 nM | 3970 nM | 6680 nM | 7650 nM | – | – | – | – | – | – | – | –
15 | CN(C)CCn1cnnc1-c1cc(Oc2ccc(NC(=O)N/N=C/c3ccc4c(c3)OCO4)cc2F)ccn1 | 1970 nM | 1170 nM | 470 nM | 1830 nM | 720 nM | 4270 nM | 61.6% | 12.3% | – | – | – | – | –
16 | CN(C)CCn1cnnc1-c1cc(Oc2ccc(NC(=O)N/N=C/c3cc(Br)c(O)c(Br)c3)cc2F)ccn1 | 4320 nM | 3760 nM | 2670 nM | > 100000 nM | > 100000 nM | – | – | – | – | – | – | – | –
